We go through 31 compounds from ChEMBL document CHEMBL1129649, “A novel series of (phenoxyalkyl)imidazoles as potent H3-receptor histamine antagonists” (J Med Chem, 1996).

Usually ED50 stands for the midpoint of the dose-response relation. A lower ED50 goes with greater potency. The Ki is a dissociation constant, usually derived from enzyme kinetics or from competition with a known ligand.

The test system of one assay is Mus musculus. Put plainly: In vivo evaluation for effect on brain tele-methylhistamine levels in mice. It is filed as functional. The method in brief: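 Male Swiss mice (18-22 g, groups of at least six) fasted 24 h, then dosed orally as salt suspended in 1% methylcellulose (doses as free base, starting at 10 mg/kg). Cerebral cortex taken 90 min later, homogenized in ice-cold 0.4 M perchloric acid; tele-methylhistamine measured by radioimmunoassay. ED50 calculated relative to maximal level produced by 10 mg/kg thioperamide.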

Another assay has as its target Histamine H3 receptor (Rattus norvegicus, UniProt Q9QYN8). Nature of the assay: Rat Histamine H3 receptor antagonism determined by [K+] - evoked depolarization-induced release of [3H]histamine from rat cerebral cortex synaptosomes. In kind it is functional, subcellular, Brain.

Histamine H3 receptor, sequence (Q9QYN8 whole entry): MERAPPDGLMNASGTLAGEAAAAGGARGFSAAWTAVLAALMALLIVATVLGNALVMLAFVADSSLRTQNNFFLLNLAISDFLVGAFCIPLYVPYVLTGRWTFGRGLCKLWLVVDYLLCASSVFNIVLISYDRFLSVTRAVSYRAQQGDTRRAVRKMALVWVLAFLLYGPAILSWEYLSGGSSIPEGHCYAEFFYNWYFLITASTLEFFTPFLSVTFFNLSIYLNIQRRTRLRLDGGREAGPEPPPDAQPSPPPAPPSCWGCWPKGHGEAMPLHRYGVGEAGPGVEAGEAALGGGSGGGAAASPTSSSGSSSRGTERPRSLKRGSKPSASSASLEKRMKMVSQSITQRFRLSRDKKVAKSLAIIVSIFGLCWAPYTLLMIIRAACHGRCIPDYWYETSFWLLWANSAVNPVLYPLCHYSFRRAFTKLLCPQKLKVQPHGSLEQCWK

Compound `O=[N+]([O-])c1ccc(SCCc2c[nH]cn2)nc1` displayed an ED50 with Mus musculus of 2.6 mg/kg.

In the case of `N#Cc1ccc(OCCCc2c[nH]cn2)cc1`, the ED50 in the assay with Mus musculus came to 0.54 mg/kg.

In the assay with Mus musculus, `N#Cc1ccc(OCCc2c[nH]cn2)cc1` returned an ED50 of 1.2 mg/kg.

The compound `Clc1ccc(OCCc2c[nH]cn2)cc1` displayed a Ki at Histamine H3 receptor of 21 nM. In the assay with Mus musculus, this compound displayed an ED50 of 0.78 mg/kg.

With `CC(=O)c1ccc(OCCc2c[nH]cn2)cc1`, the ED50 in the assay on Mus musculus came to 3.2 mg/kg.

Consider `Brc1ccc(OCCc2c[nH]cn2)cc1`, for which affinity on Histamine H3 receptor was put at a Ki of 24 nM. In the assay with Mus musculus, this compound yielded an ED50 of 2.9 mg/kg.

Regarding `c1ccc2cc(OCCc3c[nH]cn3)ccc2c1`, it took a dose of 1.5 mg/kg to reach the 50% effect level in the assay with Mus musculus (ED50).

At Histamine H3 receptor, `COc1ccc(OCCc2cnc[nH]2)cc1` came in with a Ki of 38 nM. The compound also showed an ED50 with Mus musculus of 2.9 mg/kg.

In the case of `O=[N+]([O-])c1ccc(CSCc2c[nH]cn2)cc1`, the 50% effective dose (ED50) with Mus musculus was over 10 mg/kg.

With `O=[N+]([O-])c1ccc(SCCc2c[nH]cn2)cc1`, the Ki on Histamine H3 receptor stood at 9 nM. In the assay with Mus musculus, this compound registered an ED50 of 2.7 mg/kg.

Turning to `O=C(c1ccccc1)c1ccc(OCCc2c[nH]cn2)cc1`, at Histamine H3 receptor, the Ki amounted to 54 nM. The 50% effect level in the assay with Mus musculus (ED50) was put at a dose of 2.6 mg/kg.

In the case of `CCCc1ccc(OCCc2c[nH]cn2)cc1`, in the assay with Mus musculus, it took a dose of 1.6 mg/kg to reach the 50% effect level (ED50).

Regarding `Cc1ccc(OCCc2c[nH]cn2)cc1`, the ED50 in the assay on Mus musculus came to 2.3 mg/kg.

With `N#Cc1ccccc1OCCc1c[nH]cn1`, the ED50 in the assay on Mus musculus was over 10 mg/kg.

Regarding `COC(=O)c1ccc(OCCc2c[nH]cn2)cc1`, affinity at Histamine H3 receptor was put at a Ki of 5.1 nM. Also, the ED50 in the assay on Mus musculus was over 3 mg/kg.

Take `N#Cc1cccc(OCCc2c[nH]cn2)c1`: the affinity at Histamine H3 receptor corresponds to a Ki of 39 nM. The compound also displayed an ED50 in the assay on Mus musculus of 2.9 mg/kg.

The compound `O=[N+]([O-])c1cccc(OCCc2c[nH]cn2)c1` registered a Ki on Histamine H3 receptor of 12 nM. Further, in the assay with Mus musculus, the 50% effect level (ED50) was put at a dose of 0.9 mg/kg.

For the compound `FC(F)(F)c1ccc(OCCc2cnc[nH]2)cc1`, the Ki at Histamine H3 receptor was 68 nM. Further, the ED50 with Mus musculus was over 10 mg/kg.

Turning to `FC(F)(F)c1ccc(OCCCc2c[nH]cn2)cc1`, it took a dose of 0.6 mg/kg to reach the 50% effect level in the assay on Mus musculus (ED50).

In turn, `Clc1cc(Cl)cc(OCCc2c[nH]cn2)c1` showed a Ki at Histamine H3 receptor of over 500 nM. The same compound came in with an ED50 in the assay on Mus musculus of over 10 mg/kg.

On to `c1ccc2c(OCCc3c[nH]cn3)cccc2c1`, for which affinity at Histamine H3 receptor was put at a Ki of 137 nM. In addition, the 50% effect level in the assay with Mus musculus (ED50) was put at a dose of 3.4 mg/kg.

On Histamine H3 receptor, `Fc1c(F)c(F)c(OCCc2c[nH]cn2)c(F)c1F` returned a Ki of over 500 nM. This compound had an ED50 in the assay with Mus musculus of 10 mg/kg.

`Fc1ccc(OCCCc2cnc[nH]2)cc1` had a Ki at Histamine H3 receptor of 11 nM. The same compound yielded an ED50 in the assay on Mus musculus of 4.9 mg/kg.

Consider `O=C(c1ccc(OCCc2cnc[nH]2)cc1)N1CCCCC1`, for which the Ki at Histamine H3 receptor came out at 338 nM. This compound also came in with an ED50 in the assay with Mus musculus of over 10 mg/kg.

As for `CCC(=O)c1ccc(OCCc2cnc[nH]2)cc1`, the Ki on Histamine H3 receptor was 3.7 nM. For the same compound, the ED50 in the assay on Mus musculus was found to be 0.95 mg/kg.

With `CCc1ccc(OCCc2cnc[nH]2)cc1`, on Histamine H3 receptor, affinity was put at a Ki of 80 nM. For the same compound, the ED50 with Mus musculus is over 10 mg/kg.

For the compound `O=[N+]([O-])c1ccc(OCCc2c[nH]cn2)cc1`, the ED50 with Mus musculus came to 0.66 mg/kg.

As to `O=[N+]([O-])c1ccc(NCCc2c[nH]cn2)nc1`, the Ki on Histamine H3 receptor is 29 nM.

With `CCOC(=O)c1ccc(OCCc2c[nH]cn2)cc1`, affinity at Histamine H3 receptor was put at a Ki of 6 nM. Also, the ED50 in the assay with Mus musculus was over 10 mg/kg.

With `O=[N+]([O-])c1ccc(NCCc2c[nH]cn2)cc1`, it took a dose of 10.7 mg/kg to reach the 50% effect level with Mus musculus (ED50).

The compound `S=C(NC1CCCCC1)N1CCC(c2cnc[nH]2)CC1` [THIOPERAMIDE] showed an ED50 with Mus musculus of 1 mg/kg.
